According to article PMC10467613 (RSC Chemical Biology, 2023):

Tests used:
[1] = molecular target: T1, HsIYD containing 2′-deoxyFMN (Homo sapiens, UniProt Q6PHW0, DEL2-31); assay: flavin fluorescence quenching titration; type: binding
T1 sequence (Q6PHW0 32-289): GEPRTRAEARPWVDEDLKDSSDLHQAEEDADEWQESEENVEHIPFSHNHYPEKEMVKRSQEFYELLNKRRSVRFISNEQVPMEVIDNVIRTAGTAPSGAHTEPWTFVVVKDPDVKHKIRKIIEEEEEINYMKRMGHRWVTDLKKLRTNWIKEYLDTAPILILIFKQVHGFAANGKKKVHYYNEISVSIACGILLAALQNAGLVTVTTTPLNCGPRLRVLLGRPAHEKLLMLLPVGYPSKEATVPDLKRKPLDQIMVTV
Outline: (§1)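 Enzyme: human IYD lacking residues 2–31 (SUMO fusion, tag removed) or T. neapolitana IYD (C-terminal His6; dithionite wash first). FMN was stripped on a Ni column with up to 1.5 M guanidinium HCl, then reloaded with 200 μM 2′-deoxyFMN for 4 h at 4 °C. Ligand was titrated into 3 μM enzyme in 100 mM potassium phosphate pH 7.4 at 25 °C. Flavin fluorescence (ex 450/em 516 nm) was read 2 min after each addition. Kd was fitted from ΔF/F0 versus total enzyme and total ligand.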

[2] = molecular target: T2, TnIYD containing 2′-deoxyFMN (Thermotoga neapolitana, UniProt B9K712); assay: flavin fluorescence quenching titration; type: binding
T2 sequence (B9K712 1-186): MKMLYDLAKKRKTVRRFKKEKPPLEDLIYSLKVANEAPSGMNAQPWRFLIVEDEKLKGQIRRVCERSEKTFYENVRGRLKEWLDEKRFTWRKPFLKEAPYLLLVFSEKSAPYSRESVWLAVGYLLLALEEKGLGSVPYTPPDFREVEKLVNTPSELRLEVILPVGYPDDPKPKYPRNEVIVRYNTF
Outline: as §1

## N[C@@H](Cc1ccc(O)c(F)c1)C(=O)O [F-Tyr, 3-Fluoro-L-tyrosine]
[1]
  Kd: 1500 ± 70 µM

## COc1ccc(C[C@H](N)C(=O)O)cc1I [O-Me I-Tyr]
[2]
  Kd: 6.3 ± 0.7 µM
